Data set [1] is described as follows: Activity of beta-lactamase FUS1 assessed as compound hydrolysis by spectrophotometry relative to benzyl-penicillin. Also on record: scale not given: the % may be the effect or the level left.
The nature of data set [2]: Ratio of Kcat to Km for beta-lactamase FUS1 assessed as compound hydrolysis by spectrophotometry.
Data set [3] can be described thus: Activity of beta-lactamase FUS1 assessed as compound hydrolysis by spectrophotometry.
Data set [4] addresses T1, Class D beta-lactamase (Brachyspira pilosicoli) (UniProt Q50H31).
T1 sequence (whole entry): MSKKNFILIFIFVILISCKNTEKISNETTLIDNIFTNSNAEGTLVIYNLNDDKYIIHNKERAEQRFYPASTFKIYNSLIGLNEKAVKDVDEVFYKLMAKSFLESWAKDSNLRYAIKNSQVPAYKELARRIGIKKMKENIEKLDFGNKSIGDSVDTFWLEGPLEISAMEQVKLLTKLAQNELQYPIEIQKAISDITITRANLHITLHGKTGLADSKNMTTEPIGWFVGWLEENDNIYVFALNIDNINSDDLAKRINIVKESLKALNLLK
The experiment in a line: Activity of Brachyspira pilosicoli beta-lactamase OXA-63 expressed in Escherichia coli BL21 (DE3) assessed as compound hydrolysis by spectrophotometry relative to oxacillin. Details: scale not given: the % may be the effect or the level left; call rule not given here.

The test system of data set [5] is Escherichia coli. Briefly: Antimicrobial activity against Escherichia coli JM83 without producing beta-lactamase OXA-63 after 3 days by Etest. It is filed as functional.
The subject of data set [6] is Escherichia coli. The experiment in a line: Antimicrobial activity against Escherichia coli JM83 harboring beta-lactamase OXA-63 after 3 days by Etest. The data set is classed as functional. The gist of the method:
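MICs for E. coli JM83 transformants were read by Etest on Mueller-Hinton agar. Transformants were selected on BHI agar with ampicillin 50 µg/ml and kanamycin 40 µg/ml.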

For data set [7], the system named is Brachyspira pilosicoli. Briefly: Antimicrobial activity against beta-lactamase OXA-63 producing Brachyspira pilosicoli isolate BM4442 isolated from feces of patient with diarrhea by disc diffusion method. The data set is classed as functional. The gist of the method:
(§1)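 Disk diffusion was done on Mueller-Hinton agar supplemented with 5% sheep blood, following Comité de l'Antibiogramme de la Société Française de Microbiologie standards. Plates were incubated in an anaerobic jar at 37°C for 3 days.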
A general note: In agar diffusion tests the substance spreads into inoculated agar from a disc or well.

Data set [8] deals with Brachyspira pilosicoli. Briefly: Antimicrobial activity against Brachyspira pilosicoli 80.10 without producing beta-lactamase OXA-63 by disc diffusion method. It is filed as functional. The gist of the method: as §1
The next data set addresses T2, Class D beta-lactamase (Brachyspira pilosicoli, UniProt Q50H31).
T2 sequence (Q50H31 whole entry): T1 sequence (whole entry)
The experiment in a line: Inhibition of Brachyspira pilosicoli beta-lactamase OXA-63 expressed in Escherichia coli BL21 (DE3) assessed as reduction in nitrocefin hydrolysis by spectrophotometry relative to oxacillin. The gist of the method:
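C-terminal His6-tagged OXA-63 was expressed in E. coli BL21(DE3)pLys with 0.5 mM IPTG for 4 h at 28°C and purified by nickel affinity. Enzyme (50 to 150 nM) was preincubated with inhibitor for 30 min at 25°C in 100 mM sodium phosphate, pH 7.0. 100 µM nitrocefin was then added, and initial hydrolysis rates were read spectrophotometrically. IC50 was the concentration halving the rate.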

Substrate in data set [9]: CC1(C)S[C@@H]2[C@H](NC(=O)C(C(=O)O)c3ccccc3)C(=O)N2[C@H]1C(=O)O
The experiment in a line: (§2) Activity of Brachyspira pilosicoli beta-lactamase OXA-63 expressed in Escherichia coli BL21 (DE3) assessed as compound hydrolysis by spectrophotometry.

Substrate in data set [10]: Cc1onc(-c2ccccc2)c1C(=O)N[C@@H]1C(=O)N2[C@@H]1SC(C)(C)[C@@H]2C(=O)O
Described as §2.

Substrate in data set [11]: CC(=O)OCC1=C(C(=O)O)N2C(=O)[C@@H](NC(=O)Cc3cccs3)[C@H]2SC1
The description is as §2.

Substrate in data set [12]: CC1(C)S[C@@H]2[C@H](NC(=O)Cc3ccccc3)C(=O)N2[C@H]1C(=O)O
Described as §2.

Substrate in data set [13]: CO/N=C(\C(=O)N[C@@H]1C(=O)N2C(C(=O)O)=C(COC(N)=O)CS[C@H]12)c1ccco1
The description is as §2.

Substrate in data set [14]: CCN1CCN(C(=O)N[C@@H](C(=O)N[C@@H]2C(=O)N3[C@@H]2SC(C)(C)[C@@H]3C(=O)O)c2ccccc2)C(=O)C1=O
The data set is described as §2.

Substrate in data set [15]: CC1(C)S[C@@H]2[C@H](NC(=O)[C@H](N)c3ccccc3)C(=O)N2[C@H]1C(=O)O
Described as §2.

Substrate in data set [16]: CC1(C)S[C@@H]2[C@H](NC(=O)C(C(=O)O)c3ccccc3)C(=O)N2[C@H]1C(=O)O
Briefly: (§3) Ratio of Kcat to Km for Brachyspira pilosicoli beta-lactamase OXA-63 expressed in Escherichia coli BL21 (DE3) assessed as compound hydrolysis by spectrophotometry.

Substrate in data set [17]: Cc1onc(-c2ccccc2)c1C(=O)N[C@@H]1C(=O)N2[C@@H]1SC(C)(C)[C@@H]2C(=O)O
The description is as §3.

Substrate in data set [18]: CC1(C)S[C@@H]2[C@H](NC(=O)Cc3ccccc3)C(=O)N2[C@H]1C(=O)O
Described as §3.

Substrate in data set [19]: CCN1CCN(C(=O)N[C@@H](C(=O)N[C@@H]2C(=O)N3[C@@H]2SC(C)(C)[C@@H]3C(=O)O)c2ccccc2)C(=O)C1=O
The description is as §3.

Substrate in data set [20]: CC1(C)S[C@@H]2[C@H](NC(=O)[C@H](N)c3ccccc3)C(=O)N2[C@H]1C(=O)O
The data set is described as §3.

Values after ≈ are worked out from the molar mass of the structure shown.

The text below walks through data of ChEMBL document CHEMBL1255294, “Genetic and biochemical characterization of OXA-63, a new class D beta-lactamase from Brachyspira pilosicoli BM4442” (Antimicrob Agents Chemother, 2008).

By Km is commonly meant the substrate concentration at which the rate is half of its maximum. By kcat is commonly meant the number of substrate molecules converted per active site and unit of time at saturation. With `CC(=O)OCC1=C(C(=O)O)N2C(=O)[C@@H](NC(=O)Cc3cccs3)[C@H]2SC1`, in data set [1], the Activity is 0.1%. Besides, the kcat/Km in data set [2] came out at 8.7 ×10⁵ /M/s. For the same molecule, in [3], the Km was found to be 47 µM and the kcat is 4.1 s⁻¹.
As to `CC1(C)S[C@@H]2[C@H](NC(=O)[C@H](N)c3ccccc3)C(=O)N2[C@H]1C(=O)O`, in data set [1], the Activity is 0.7%. In addition, the kcat/Km in data set [2] is 5.7 ×10⁵ /M/s. In addition, in data set [3], the Km stood at 76 µM and the catalytic constant (kcat) came to 45 s⁻¹. For the same molecule, the Activity in data set [4] is 15%.
Regarding `CO/N=C(\C(=O)N[C@@H]1C(=O)N2C(C(=O)O)=C(COC(N)=O)CS[C@H]12)c1ccco1`, the Activity in data set [1] is 0.005%. Further, the kcat/Km in data set [2] was found to be 4.5 ×10⁵ /M/s. Further, in data set [3], the Km was greater than 400 µM and the kcat was greater than 1.8 s⁻¹.
One may read the MIC as the least concentration at which growth counts as inhibited. As to `CC1(C)S[C@@H]2[C@H](NC(=O)[C@H](N)c3ccc(O)cc3)C(=O)N2[C@H]1C(=O)O` [AMOXICILLIN], the MIC against Escherichia coli [5] was 6 µg/mL (≈ 16.4 µM); against Escherichia coli [6], 256 µg/mL (≈ 701 µM); against Brachyspira pilosicoli [7], 1.5 µg/mL (≈ 4.1 µM); in the data set on Brachyspira pilosicoli [8] it was 0.047 µg/mL (≈ 0.129 µM).
`C[C@H]1[C@H](NC(=O)/C(=N\OC(C)(C)C(=O)O)c2csc(N)n2)C(=O)N1S(=O)(=O)O` [AZTREONAM]: the MIC in the data set on Escherichia coli [5] came out at 0.19 µg/mL (≈ 0.436 µM); against Escherichia coli [6] it was 0.19 µg/mL (≈ 0.436 µM); against Brachyspira pilosicoli [7] it was 1 µg/mL (≈ 2.3 µM); in the data set with Brachyspira pilosicoli [8] it was 1 µg/mL (≈ 2.3 µM).
As for `CO/N=C(\C(=O)N[C@@H]1C(=O)N2C(C(=O)O)=C(COC(C)=O)CS[C@H]12)c1csc(N)n1` [CEFOTAXIME], the MIC against Escherichia coli [5] is 0.064 µg/mL (≈ 0.141 µM); with Escherichia coli [6], 0.064 µg/mL (≈ 0.141 µM); in the data set on Brachyspira pilosicoli [7], 0.032 µg/mL (≈ 0.0703 µM); in the data set on Brachyspira pilosicoli [8], less than 0.016 µg/mL.
As for `CC(C)(O/N=C(\C(=O)N[C@@H]1C(=O)N2C(C(=O)[O-])=C(C[n+]3ccccc3)CS[C@H]12)c1csc(N)n1)C(=O)O` [CEFTAZIDIME], the MIC in the data set on Escherichia coli [5] worked out at 0.5 µg/mL (≈ 0.915 µM); against Escherichia coli [6] it was 0.5 µg/mL (≈ 0.915 µM); against Brachyspira pilosicoli [7], 4 µg/mL (≈ 7.32 µM); against Brachyspira pilosicoli [8], 4 µg/mL (≈ 7.32 µM).
The IC50 is the point on the concentration scale where inhibition reaches its midpoint. With `O=C(O)[C@H]1/C(=C/CO)O[C@@H]2CC(=O)N21` [CLAVULANIC ACID], the concentration for half-maximal inhibition (IC50) on Class D beta-lactamase was found to be 2000 nM.
On to `C[C@@H](O)[C@H]1C(=O)N2C(C(=O)O)=C(SCCNC=N)C[C@H]12` [IMIPENEM ANHYDROUS], for which the MIC is less than 4 µg/mL against Escherichia coli [5], 4 µg/mL (≈ 13.4 µM) in the data set on Escherichia coli [6], less than 4 µg/mL against Brachyspira pilosicoli [7] and less than 4 µg/mL against Brachyspira pilosicoli [8].
Consider `C[C@@H](O)[C@H]1C(=O)N2C(C(=O)O)=C(S[C@@H]3CN[C@H](C(=O)N(C)C)C3)[C@H](C)[C@H]12` [MEROPENEM], for which the MIC came out at 0.032 µg/mL (≈ 0.0834 µM) with Escherichia coli [5], 0.016 µg/mL (≈ 0.0417 µM) against Escherichia coli [6], 0.032 µg/mL (≈ 0.0834 µM) against Brachyspira pilosicoli [7] and 0.032 µg/mL (≈ 0.0834 µM) against Brachyspira pilosicoli [8].
In the case of `Cc1onc(-c2ccccc2)c1C(=O)N[C@@H]1C(=O)N2[C@@H]1SC(C)(C)[C@@H]2C(=O)O` [OXACILLIN], the Activity in data set [1] came out at 25%. In addition, the kcat/Km in data set [2] is 2.1 ×10⁷ /M/s. Moreover, in data set [3], the Km stood at 36 µM. In addition, in [3], the turnover number (kcat) was 780 s⁻¹. The MIC is greater than 256 µg/mL with Brachyspira pilosicoli [7] and 0.125 µg/mL (≈ 0.311 µM) against Brachyspira pilosicoli [8].
Consider `CC1(C)S[C@@H]2[C@H](NC(=O)Cc3ccccc3)C(=O)N2[C@H]1C(=O)O` [PENICILLIN G], for which the MIC turned out to be 24 µg/mL (≈ 71.8 µM) against Escherichia coli [5], 256 µg/mL (≈ 766 µM) in the data set with Escherichia coli [6], 2 µg/mL (≈ 5.98 µM) in the data set with Brachyspira pilosicoli [7] and 0.023 µg/mL (≈ 0.0688 µM) in the data set with Brachyspira pilosicoli [8]. Further, the kcat/Km in [2] came to 8.3 ×10⁷ /M/s. Also, the Km in data set [3] is 10 µM. Also, the kcat in data set [3] worked out at 830 s⁻¹. The Activity in data set [4] amounted to 25.5%.
As to `CCN1CCN(C(=O)N[C@@H](C(=O)N[C@@H]2C(=O)N3[C@@H]2SC(C)(C)[C@@H]3C(=O)O)c2ccccc2)C(=O)C1=O` [PIPERACILLIN], the minimal inhibitory concentration (MIC) is 1.5 µg/mL (≈ 2.9 µM) against Escherichia coli [5], 96 µg/mL (≈ 185 µM) in the data set with Escherichia coli [6], 48 µg/mL (≈ 92.7 µM) against Brachyspira pilosicoli [7] and 0.016 µg/mL (≈ 0.0309 µM) against Brachyspira pilosicoli [8]. For the same molecule, the Activity in [4] is 6.5%.
In the case of `CC1(C)[C@H](C(=O)O)N2C(=O)C[C@H]2S1(=O)=O` [SULBACTAM], at Class D beta-lactamase, the IC50 amounted to 12000 nM.
Regarding `C[C@]1(Cn2ccnn2)[C@H](C(=O)O)N2C(=O)C[C@H]2S1(=O)=O` [TAZOBACTAM], the IC50 at Class D beta-lactamase amounted to 160 nM.

B1: Class D beta-lactamase (Brachyspira pilosicoli), Q50H31 (protein)
chain: T1 sequence (whole entry)
Regarding B1, the Michaelis constant (Km) in data set [9] was found to be 17 µM; in [10], 115 µM; in data set [12], 19 µM; in data set [14], 33 µM; in data set [15], 43 µM. For the same molecule, the kcat is 1.1 s⁻¹ in data set [9]; 113 s⁻¹ in data set [10]; “Not Active” in data set [11]; 4.9 s⁻¹ in data set [12]; “Not Active” in [13]; 2.1 s⁻¹ in [14]. In addition, the kcat in [15] came to 6.6 s⁻¹. Moreover, the kcat/Km in data set [16] came out at 6.5 ×10⁴ /M/s; in data set [17], 9.8 ×10⁵ /M/s; in data set [18] it was 2.5 ×10⁵ /M/s; in data set [19], 6.4 ×10⁴ /M/s; in [20], 1.5 ×10⁵ /M/s.
